Hits are enriched below; roughly 2.8% of the tested compounds scored in any of these assays.
m5-HT2A agonist = activates the mouse 5-HT2A serotonin receptor; P35363; CHO-K1 mHTR2A beta-arrestin complementation, luminescence; percent of 30 µM serotonin response; activation, % at 7.6 µM; actives 0.66% (n = 360,000); AID 624169;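 active means activation above a run cutoff, the mean activation of all tested compounds plus 3 SD, cut at about 14% in these data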
MC4R antag cAMP = blocks human MC4R cAMP signaling; MC4R-expressing cells, MTII-stimulated cAMP, LANCE TR-FRET; inhibition, % at 6.5 µM; actives 0.48% (n = 360,000); AID 540295;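 active means inhibition above its plate's cutoff, the mean of tested wells on that plate plus 3 SD, cut at about 29% in these data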
Target sequence (P32245 whole entry, looked up): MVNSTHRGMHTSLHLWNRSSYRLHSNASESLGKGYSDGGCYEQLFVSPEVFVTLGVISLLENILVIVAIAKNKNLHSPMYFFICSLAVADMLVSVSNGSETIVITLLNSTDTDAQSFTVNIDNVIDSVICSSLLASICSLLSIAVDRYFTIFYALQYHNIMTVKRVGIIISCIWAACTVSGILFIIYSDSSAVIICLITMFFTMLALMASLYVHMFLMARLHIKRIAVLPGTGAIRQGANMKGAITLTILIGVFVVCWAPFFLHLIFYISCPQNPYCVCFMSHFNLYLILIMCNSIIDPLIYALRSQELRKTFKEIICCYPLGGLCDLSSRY
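System – human MC4R-expressing U2OS cells · Also added – Melanotan II · Dosing – one concentration, 6.5 µM nominal · Timing – 30-min compound, 1-h challenge, 1-h detection, room temperature · Measured by – Eu-cAMP/anti-cAMP TR-FRET, emission 671 nm · Replicates – singlicate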
EBI2 antag = antagonists of human EBI2 receptor; EBI2 beta-arrestin recruitment, luminescence, 7a,25-OHC stimulated; AID 651636; inhibition, % at 5 µM; actives 0.81% (n = 360,000); P32249; in the data active means inhibition above about 38%;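 further: enzyme fragment complementation signal reports receptor beta-arrestin coupling in cells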
Target sequence (P32249 whole entry, looked up, the tested form may be a part): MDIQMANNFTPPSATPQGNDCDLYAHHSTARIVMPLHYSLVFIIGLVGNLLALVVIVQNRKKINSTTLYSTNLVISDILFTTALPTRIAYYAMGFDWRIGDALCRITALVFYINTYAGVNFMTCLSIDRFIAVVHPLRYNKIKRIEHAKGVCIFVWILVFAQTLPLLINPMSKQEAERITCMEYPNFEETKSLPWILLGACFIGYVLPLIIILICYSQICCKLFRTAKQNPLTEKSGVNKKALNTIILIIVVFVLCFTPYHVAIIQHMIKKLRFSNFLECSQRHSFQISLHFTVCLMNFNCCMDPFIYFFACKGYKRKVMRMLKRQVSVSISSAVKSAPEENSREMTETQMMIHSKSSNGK
MC4R barr agon = human MC4R agonism via beta-arrestin. AID 540308. U2OS MC4R beta-arrestin complementation, luminescence; percent of melanotan II response, DMSO zero. P32245. activation, % at 8.9 µM. actives 0.98% (n = 360,000);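 active means activation above a per-plate cutoff, the mean activation of sample wells on that plate plus 3 SD, cut at about 8% in these data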
MC4R barr ag = human MC4R beta-arrestin agonism confirmation; shares compounds with MC4R barr agon; U2OS MC4R beta-arrestin recruitment, luminescence; scaled DMSO 0%, Melanotan II 100%; activation, % at 8.9 µM; actives 31% (n = 2,400);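 active means mean activation across replicates above the hit cutoff set in the earlier primary screen, cut at about 8% in these data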
MOR DOR agonist = activates mu-delta opioid heterodimer, MC4R agonist counter-screen | U2OS PathHunter beta-arrestin, beta-gal luminescence; percent of deltorphin B response, DMSO zero | actives 5.8% (n = 2,400) | shares compounds with MC4R barr agon | AID 602194 | activation, % at 9.2 µM;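 active means mean activation across replicates exceeds the hit threshold derived in the earlier primary screen, cut at about 18% in these data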
Hits are given with their value.

How did CNc1cncc(-c2ccc(OC)c(OC)c2)n1 do in these assays?
m5-HT2A agonist: inactive; MC4R antag cAMP: inactive; EBI2 antag: inactive; MC4R barr agon: inactive

How did O=C1/C(=C/c2ccncc2)Oc2cc(OS(=O)(=O)c3ccccc3)ccc21 do in these assays?
m5-HT2A agonist: inactive; MC4R antag cAMP: inactive; EBI2 antag: inactive; MC4R barr agon: inactive

Results for Cc1cnc(CNC(=O)c2ccc3nc([C@@H]4O[C@H](CO)[C@H](O)[C@H](O)[C@H]4O)[nH]c3c2)cn1 ?
m5-HT2A agonist: inactive; MC4R antag cAMP: inactive; EBI2 antag: inactive; MC4R barr agon: inactive

What do the screens show for `COC(=O)c1sc(NC(=O)c2ccco2)nc1C`?
m5-HT2A agonist: inactive; MC4R antag cAMP: inactive; EBI2 antag: inactive; MC4R barr agon: inactive

What do the screens show for `CN1CCN(C(=O)/C=C/c2ccc([N+](=O)[O-])cc2)CC1`?
m5-HT2A agonist: inactive; MC4R antag cAMP: inactive; EBI2 antag: inactive; MC4R barr agon: inactive

What do the screens show for `Cc1ccsc1/C=N/NC(=O)c1nnn(-c2nonc2N)c1CSc1ccccc1`?
m5-HT2A agonist: inactive; MC4R antag cAMP: inactive; EBI2 antag: inactive; MC4R barr agon: 10.6; MC4R barr ag: inactive; MOR DOR agonist: inactive

What do the screens show for `Cc1cc(C)n(CC(O)Cn2c3ccc(Cl)cc3c3cc(Cl)ccc32)c(=O)n1` (configuration not stated)?
m5-HT2A agonist: inactive; MC4R antag cAMP: inactive; EBI2 antag: inactive; MC4R barr agon: inactive

How did Cn1c(SCC(=O)Nc2cc(Cl)cc(Cl)c2)nnc1-c1ccc2nonc2c1 do in these assays?
m5-HT2A agonist: inactive; MC4R antag cAMP: inactive; EBI2 antag: inactive; MC4R barr agon: 35.8; MC4R barr ag: inactive; MOR DOR agonist: inactive

How did CC(C)(C)c1ccc(OCc2ccc(C(=O)N/N=C/c3ccc(O)c(O)c3)cc2)cc1 do in these assays?
m5-HT2A agonist: inactive; MC4R antag cAMP: inactive; EBI2 antag: inactive; MC4R barr agon: 25.3; MC4R barr ag: 9.8; MOR DOR agonist: inactive

What do the screens show for `CSc1c(CC(=O)NCCCO)n(Cc2ccccc2)c2ccccc12`?
m5-HT2A agonist: inactive; MC4R antag cAMP: inactive; EBI2 antag: inactive; MC4R barr agon: inactive

What do the screens show for `Nc1cc2c(cc1Cl)-c1ccc([N+](=O)[O-])cc1C2=NO`?
m5-HT2A agonist: inactive; MC4R antag cAMP: inactive; EBI2 antag: inactive; MC4R barr agon: inactive

What do the screens show for `COc1cccc(-c2c(-c3cc(OC)cc(OC)c3)n(C)c3ccc(-c4cnc(N5CCOCC5)nc4)cc23)c1`?
m5-HT2A agonist: inactive; MC4R antag cAMP: inactive; EBI2 antag: inactive; MC4R barr agon: inactive

How did O=C(CCN1C(=O)c2ccccc2C1=O)Nc1ccc(-c2cn3ccsc3n2)cc1 do in these assays?
m5-HT2A agonist: inactive; MC4R antag cAMP: inactive; EBI2 antag: inactive; MC4R barr agon: 12.8; MC4R barr ag: inactive; MOR DOR agonist: inactive

How did Cc1cccc(NC(=O)c2cccc3c2C(=O)c2ccccc2-3)c1 do in these assays?
m5-HT2A agonist: inactive; MC4R antag cAMP: inactive; EBI2 antag: inactive; MC4R barr agon: 33; MC4R barr ag: 8.3; MOR DOR agonist: inactive

What do the screens show for `CCCc1c(C(=O)N/N=C/c2ccc(OC)c(OCc3ccccc3)c2)nnn1-c1nonc1N`?
m5-HT2A agonist: inactive; MC4R antag cAMP: inactive; EBI2 antag: inactive; MC4R barr agon: inactive

What do the screens show for `COC(=O)COc1ccc2oc(=O)cc(-c3cc4ccccc4o3)c2c1`?
m5-HT2A agonist: inactive; MC4R antag cAMP: inactive; EBI2 antag: inactive; MC4R barr agon: 16; MC4R barr ag: inactive; MOR DOR agonist: inactive

Results for O=C(Nc1nc(-c2ccc(F)c(F)c2)cs1)Nc1ccc(F)cc1F ?
m5-HT2A agonist: inactive; MC4R antag cAMP: inactive; EBI2 antag: inactive; MC4R barr agon: 10; MC4R barr ag: inactive; MOR DOR agonist: inactive

Results for COc1cccc(-c2cnc3c(NC=O)cc(-c4ccc(N5CCN(C)CC5)cc4)cn23)c1 ?
m5-HT2A agonist: inactive; MC4R antag cAMP: inactive; EBI2 antag: inactive; MC4R barr agon: inactive

How did CCc1ccc(CNC(=O)C2CCCN(c3nnc(C)c4c(C)n(-c5ccccc5)nc34)C2)cc1 (configuration not stated) do in these assays?
m5-HT2A agonist: inactive; MC4R antag cAMP: inactive; EBI2 antag: inactive; MC4R barr agon: 19.4; MC4R barr ag: inactive; MOR DOR agonist: inactive

What do the screens show for `COc1ccc(C(=O)OCc2cc3cccc(C)c3[nH]c2=O)cc1`?
m5-HT2A agonist: inactive; MC4R antag cAMP: inactive; EBI2 antag: inactive; MC4R barr agon: 15.2; MC4R barr ag: inactive; MOR DOR agonist: inactive

Results for COc1ccc(/C=N/Nc2ccc(C(F)(F)F)cc2[N+](=O)[O-])cc1O ?
m5-HT2A agonist: inactive; MC4R antag cAMP: inactive; EBI2 antag: inactive; MC4R barr agon: 20; MC4R barr ag: inactive; MOR DOR agonist: inactive

What do the screens show for `CC(C)(C)c1ccc(C(=O)NC(=O)COC(=O)c2ccco2)cc1`?
m5-HT2A agonist: inactive; MC4R antag cAMP: inactive; EBI2 antag: inactive; MC4R barr agon: 13.3; MC4R barr ag: inactive; MOR DOR agonist: inactive

Results for O=Nc1c(O)n(Cc2ccc(Cl)c(Cl)c2)c2ccccc12 ?
m5-HT2A agonist: inactive; MC4R antag cAMP: inactive; EBI2 antag: inactive; MC4R barr agon: 10.3; MC4R barr ag: inactive; MOR DOR agonist: inactive

Results for O=C1CC2(CCN(C(=O)COc3ccccc3F)CC2)Oc2ccccc21 ?
m5-HT2A agonist: inactive; MC4R antag cAMP: inactive; EBI2 antag: inactive; MC4R barr agon: inactive

How did Cc1c2ccncc2cc2c1[nH]c1ccccc12 do in these assays?
m5-HT2A agonist: inactive; MC4R antag cAMP: inactive; EBI2 antag: inactive; MC4R barr agon: inactive

What do the screens show for `Cc1cc(C)c2sc(N(CCCN(C)C)C(=O)COc3ccc(Cl)cc3)nc2c1`?
m5-HT2A agonist: inactive; MC4R antag cAMP: inactive; EBI2 antag: inactive; MC4R barr agon: 11.4; MC4R barr ag: 25.1; MOR DOR agonist: inactive

Results for CCOC1=C2[C@@H](CN(S(=O)(=O)c3ccc(C)cc3)[C@H]2c2ccccc2F)[C@H]2C(=O)N(C3CCCCC3)C(=O)[C@H]2C1 ?
m5-HT2A agonist: inactive; EBI2 antag: inactive

Results for Cc1cc(SCc2cc(=O)[nH]c3ccccc23)nc2ccccc12 ?
m5-HT2A agonist: inactive; MC4R antag cAMP: inactive; EBI2 antag: inactive; MC4R barr agon: 11.7; MC4R barr ag: inactive; MOR DOR agonist: inactive

What do the screens show for `NS(=O)(=O)c1ccc(N/N=C/c2ccc(O)c(O)c2O)c([N+](=O)[O-])c1`?
m5-HT2A agonist: inactive; MC4R antag cAMP: inactive; EBI2 antag: inactive; MC4R barr agon: inactive

Results for C=CCn1c(SCC(=O)NC(=O)NCc2ccco2)nc2sc(C)c(C)c2c1=O ?
m5-HT2A agonist: inactive; MC4R antag cAMP: inactive; EBI2 antag: inactive; MC4R barr agon: 10.8; MC4R barr ag: 10.2; MOR DOR agonist: inactive

How did CC(C)=C[C@H]1C[C@H](C)[C@H]2CC[C@H](C)c3c(O)c(O[C@H]4OC[C@H](O)[C@@H](O)[C@@H]4O)c(C)c1c32 do in these assays?
m5-HT2A agonist: inactive; MC4R antag cAMP: inactive; EBI2 antag: inactive; MC4R barr agon: 12; MC4R barr ag: inactive; MOR DOR agonist: inactive

Results for COCOCCn1cc(CN2CCS(=O)(=O)N(Cc3ccc(-c4cccc(N(C)C)c4)cc3)C(C(C)C)C2=O)nn1 (configuration not stated) ?
m5-HT2A agonist: inactive; MC4R antag cAMP: inactive; EBI2 antag: inactive; MC4R barr agon: inactive

Screening data from PubChem.
